Results as given in ChEMBL document CHEMBL1152977, “Phenolic glycosides from Alangium salviifolium leaves with inhibitory activity on LPS-induced NO, PGE(2), and TNF-alpha production” (Bioorg Med Chem Lett, 2009).

How the values were obtained:
RAW264.7 [1] = experiment: Antiinflammatory activity in LPS-stimulated mouse RAW264.7 cells assessed as NO production at 10 uM treated 1 hr before LPS challenge measured after 24 hrs by Griess reagent assay (RVb= 28.72 +/- 1.31 uM); type: functional
In short: (§1)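 Culture medium (phenol red-free) collected after 1 h compound pretreatment then 24 h with LPS 1 µg/mL; mixed 1:1 with Griess reagent (1% sulfanilamide in 5% phosphoric acid plus 0.1% naphthylethylenediamine-HCl), 10 min room temperature, absorbance 550 nm. Nitrite quantified against NaNO2 serial-dilution standard curve, fresh medium as blank. L-NIL 10 µM positive control; means ± S.E.M., three independent experiments.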

RAW264.7 [2] = experiment: Cytotoxicity against LPS-stimulated mouse RAW264.7 cells assessed as cell viability at 50 uM after 24 hrs by MTT assay; type: cell-based; details: raw264.7, 24 h
In short: (§2)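 MTT viability assay on RAW 264.7 cells at up to 50 µM for 24 h, run both with and without LPS.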

RAW264.7 [3] = experiment: Cytotoxicity against mouse RAW264.7 cells assessed as cell viability at 50 uM after 24 hrs by MTT assay; type: cell-based; details: raw264.7, 24 h; in short: as §2
RAW264.7 [4] = experiment: Antiinflammatory activity in mouse RAW264.7 cells assessed as inhibition of LPS-stimulated NO production treated 1 hr before LPS challenge measured after 24 hrs by Griess reagent assay; type: functional, cell-based; in short: as §1
RAW264.7 [5] = experiment: Antiinflammatory activity in mouse RAW264.7 cells assessed as decrease in LPS-stimulated PGE2 production treated 1 hr before LPS challenge measured after 24 hrs by enzyme immunoassay; type: functional, cell-based
In short: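 Cells pre-incubated 1 h with compound (5, 25, 50 µM tested), then LPS 1 µg/mL for 24 h; PGE2 in culture medium quantified by EIA kit per manufacturer. NS-398 10 µM positive control; means ± S.E.M. of three independent experiments, Student's t-test versus LPS-treated group.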

RAW264.7 [6] = experiment: Antiinflammatory activity in LPS-stimulated mouse RAW264.7 cells assessed as TNFalpha production at 5 uM treated 1 hr before LPS challenge measured after 24 hrs by enzyme immunoassay (RVb=46.7 +/- 4.8 uM); type: functional
RAW264.7 [7] = experiment: Antiinflammatory activity in LPS-stimulated mouse RAW264.7 cells assessed as TNFalpha production at 25 uM treated 1 hr before LPS challenge measured after 24 hrs by enzyme immunoassay (RVb=46.7 +/- 4.8 uM); type: functional
RAW264.7 [8] = experiment: Antiinflammatory activity in LPS-stimulated mouse RAW264.7 cells assessed as TNFalpha production at 50 uM treated 1 hr before LPS challenge measured after 24 hrs by enzyme immunoassay (RVb=46.7 +/- 4.8 uM); type: functional
RAW264.7 [9] = experiment: Antiinflammatory activity in LPS-stimulated mouse RAW264.7 cells assessed as PGE2 production at 10 uM treated 1 hr before LPS challenge measured after 24 hrs by enzyme immunoassay (RVb=11.5 +/- 0.36 uM); type: functional

SMILES	Activity (RAW264.7 [1])	Activity (RAW264.7 [2])	Activity (RAW264.7 [3])	Activity (RAW264.7 [4])	Activity (RAW264.7 [5])	Activity (RAW264.7 [6])	Activity (RAW264.7 [7])	Activity (RAW264.7 [8])	Activity (RAW264.7 [9])
CC(=N)NCCCC[C@H](N)C(=O)O [L-NIL]	11.3 µM	–	–	–	–	–	–	–	–
O=C(/C=C/c1ccccc1O)OCc1ccc(O[C@@H]2O[C@H](CO)[C@@H](O)[C@H](O)[C@H]2O)c(O)c1 [SALVIIFOSIDE B]	–	Non-toxic	Non-toxic	Dose-dependent effect	Dose-dependent effect	43.2 ng/mL	24.4 ng/mL	11.2 ng/mL	–
COc1ccccc1/C=C/C(=O)OCc1ccc(O[C@@H]2O[C@H](CO)[C@@H](O)[C@H](O)[C@H]2O)c(O)c1 [SALVIIFOSIDE C]	–	Non-toxic	Non-toxic	Dose-dependent effect	Dose-dependent effect	–	–	–	–
O=C(OCc1ccc(O[C@@H]2O[C@H](CO)[C@@H](O)[C@H](O)[C@H]2O)c(O)c1)c1ccccc1 [SALVIIFOSIDE A]	–	Non-toxic	Non-toxic	Dose-dependent effect	Dose-dependent effect	–	–	–	–
CS(=O)(=O)Nc1ccc([N+](=O)[O-])cc1OC1CCCCC1 [NS-398]	–	–	–	–	–	–	–	–	3.2 ng/mL
